# Assay results gathered from unrelated publications.
# Compare with care: the assays were run in different laboratories.
# Cell line: HeLa
# Effect on: cell growth or viability
Compound,method,time,CC50
Cc1ccn2c(C(=O)N3CCN(Cc4cn(-c5ccc(Br)cc5)nn4)CC3)c(C)nc2c1,resazurin,,> 100 µM
O=[N+]([O-])c1ccc(-c2nc3cccc(O)c3[nH]2)o1,resazurin,72 h,20 µM
COCCN1CCN(c2nc(SCCc3ccccc3)c(C#N)c3c2COC(C)(C)C3)CC1,,,< 50 µM
CCOP(=O)(OCC)[C@@H]1C[C@H](n2cc(Cn3cc(C)c(=O)[nH]c3=O)nn2)ON1C (racemic),,72 h,> 250 µM
Cc1nc2ccc(Cl)cn2c1C(=O)N1CCN(Cc2cn(-c3ccc(Br)cc3)nn2)CC1,resazurin,,> 100 µM
COC(=O)c1ccnc(C(=O)OC)c1,,,> 1000 µM
CCOP(=O)(OCC)[C@@H]1C[C@@H](n2cc(C(=O)OC)nn2)ON1C (relative stereo),,72 h,> 250 µM
Cc1nc2ccc(Cl)cn2c1C(=O)N1CCN(Cc2cn(-c3ccc(F)c(Cl)c3)nn2)CC1,resazurin,,> 100 µM
CCOP(=O)(OCC)[C@@H]1C[C@@H](n2cc(-c3nccn3C)nn2)ON1C,,72 h,> 250 µM
Cc1nc2ccc(Cl)cn2c1C(=O)N1CCN(Cc2cn(-c3ccccc3Cl)nn2)CC1,resazurin,,> 100 µM
CN1CC[C@H](c2c(O)cc(O)c3c(=O)cc(-c4ccccc4Cl)oc23)[C@H](O)C1,MTT,72 h,0.12 µM
Cc1nc2ccc(Cl)cn2c1C(=O)N1CCN(Cc2cn(-c3ccccc3F)nn2)CC1,resazurin,,> 100 µM
O=C(O)c1ccc(O)c2ncccc12,,,> 1000 µM
CSSc1ccccc1C(=O)O,MTT,48 h,409 µM
CCOP(=O)(OCC)[C@@H]1C[C@@H](n2cc(Cn3cnc4c(N)ncnc43)nn2)ON1C (racemic),,72 h,> 250 µM
COC(=O)[C@@H]1Cc2c([nH]c3ccccc23)[C@@H](c2ccc3c(c2)OCO3)N1,MTT,48 h,10 µg/mL
